Reference: ChEMBL document CHEMBL4411275, “Design, synthesis and biological evaluation of quinoline-indole derivatives as anti-tubulin agents targeting the colchicine binding site” (Eur J Med Chem, 2019)

How the values were obtained:
[1] = system: K562; test: Antiproliferative activity against human K562 cells after 72 hrs by MTT assay; type: functional, cell-based; conditions: K562, 72 h
Procedure, shortened: (§1)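 Cells preincubated 24 h at 37 °C, 5% CO₂. Compounds added at several concentrations in medium with 0.1% DMSO for 72 h. MTT (5 mg/mL in PBS) then added for 4 h, and optical density read at 490 nm. IC50 taken from dose-response curves; mean ± SD of at least three independent experiments.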

[2] = system: HepG2; test: Antiproliferative activity against human HepG2 cells after 72 hrs by MTT assay; type: functional, cell-based; conditions: HepG2, 72 h; procedure, shortened: as §1
[3] = system: MDA-MB-231; test: Antiproliferative activity against human MDA-MB-231 cells after 72 hrs by MTT assay; type: functional, cell-based; conditions: MDA-MB-231, 72 h; procedure, shortened: as §1
[4] = system: L02; test: Antiproliferative activity against human LO2 cells after 72 hrs by MTT assay; type: cell-based; conditions: L02, 72 h; procedure, shortened: as §1
[5] = system: A549/TR; test: Antiproliferative activity against human taxol-resistant A549/TR cells after 72 hrs by MTT assay; type: functional, cell-based; procedure, shortened: as §1
[6] = system: K562/VCR; test: Antiproliferative activity against human VCR-resistant K562/VCR cells after 72 hrs by MTT assay; type: functional, cell-based; procedure, shortened: as §1
[7] = system: K562; test: Induction of apoptosis in human K562 cells after 48 hrs by […]-based flow cytometric analysis; type: functional, cell-based
[8] = Antiproliferative activity against human ADR-resistant Bel7402/ADR cells after 72 hrs by MTT assay; type: functional; conditions: Bel-7402, 72 h; procedure, shortened: as §1
[9] = system: K562; test: Cell cycle arrest in human K562 cells assessed as accumulation of cells at G1 phase at 1 nM after 48 hrs by propidium iodide staining-based flow cytometric analysis (reference value: 69.57%); type: functional
[10] = system: K562; test: Cell cycle arrest in human K562 cells assessed as accumulation of cells at G1 phase at 2 nM after 48 hrs by propidium iodide staining-based flow cytometric analysis (reference value: 69.57%); type: functional
[11] = system: K562; test: Cell cycle arrest in human K562 cells assessed as accumulation of cells at G2 phase at 2 nM after 48 hrs by propidium iodide staining-based flow cytometric analysis (reference value: 10.51%); type: functional
[12] = system: HUVEC; test: Antiproliferative activity against HUVEC at 2 to 4 nM after 6 hrs; type: cell-based; conditions: human, 0.004 µM
[13] = Toxicity in ICR mouse xenografted with […] cells assessed as body weight loss at 20 mg/kg/day, iv for 21 days; type: organism-based; conditions: in vivo, 504 h
Procedure, shortened: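 H22 cells (1×10^6) implanted s.c. in right flank of male ICR mice (five weeks old), eight per group. Body weight recorded every 2 days during treatment.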

[14] = system: H22 (Mus musculus); test: Antiproliferative activity against mouse H22 cells after 72 hrs by MTT assay; conditions: H22, 72 h
[15] = system: K562; test: Induction of apoptosis in human K562 cells at 1 nM after 48 hrs by Annexin-V/propidium iodide staining-based flow cytometric analysis (reference value: 5.96%)
[16] = system: K562; test: Induction of apoptosis in human K562 cells at 4 nM after 48 hrs by Annexin-V/propidium iodide staining-based flow cytometric analysis (reference value: 5.96%)
[17] = system: K562; test: Induction of mitochondrial membrane potential loss in human K562 cells assessed as collapsed mitochondrial membrane at 1 nM after 48 hrs by JC-1 dye-based flow cytometric analysis (RVB = 6.17%)
[18] = system: K562; test: Induction of mitochondrial membrane potential loss in human K562 cells assessed as collapsed mitochondrial membrane at 2 nM after 48 hrs by JC-1 dye-based flow cytometric analysis (RVB = 6.17%)
[19] = system: K562; test: Induction of mitochondrial membrane potential loss in human K562 cells assessed as collapsed mitochondrial membrane at 4 nM after 48 hrs by JC-1 dye-based flow cytometric analysis (RVB = 6.17%)

## C=C(c1ccc2c(ccn2CO)c1)c1cc(C)nc2ccccc12
[1]
  IC50: 2 nM
[2]
  IC50: 6 nM
[3]
  IC50: 6 nM
[4]
  IC50: 48 nM
[5]
  IC50: 119 nM
[6]
  IC50: 31 nM
[7]
  Activity: Dose-dependent effect
[8]
  IC50: 61 nM
[9]
  Activity: 60.18%
[10]
  Activity: 50.63%
[11]
  Activity: 16.16%
[12]
  Activity: Non-Toxic
[13]
  Activity: Non-Toxic
[14]
  IC50: 6 nM
[15]
  Activity: 25.7%
[16]
  Activity: 72.8%
[17]
  Activity: 28.99%
[18]
  Activity: 45.1%
[19]
  Activity: 73.55%
